Screens deposited in PubChem BioAssay by Johns Hopkins Ion Channel Center.
TRPC6 inh: mouse TRPC6 channel inhibition. Q61143. HEK293-TRPC6, membrane potential dye, ACh-evoked depolarization; hits give low values. B-score at 10 µM. hit rate 1.1% among 310,000. AID 2553;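 active = B-score under library mean minus 3 SD, initial fluorescence not abnormally high, positive integrated signal ratio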;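 note: B-score derived from integrated fluorescence ratio over the kinetic read; more negative B-score means stronger inhibition of depolarization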
TRPC6 activator: activates the mouse TRPC6 cation channel. Q61143. HEK293-TRPC6 membrane potential dye fluorescence; hits give high values. B-score at 10 µM. hit rate 0.13% among 310,000. AID 2550;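 active = B-score of the integrated fluorescence ratio above library mean plus 3 SD, and starting fluorescence ratio within library mean plus 5 SD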;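 note: higher score means more depolarization so channel activation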
TRPC4 agonist: activators of mouse TRPC4 channel; hit rate 0.49% among 310,000; HEK293 TRPC4beta/mu-opioid, Fluo4 calcium fluorescence; hits give high values; Q9QUQ5; B-score at 10 µM; AID 2237;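 active = B-score above 5 SD of library B-scores, and initial fluorescence ratio not above library mean plus 5 SD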;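 note: positive B-score marks a calcium rise read as TRPC4 activation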
Target sequence (Q9QUQ5 whole entry, looked up): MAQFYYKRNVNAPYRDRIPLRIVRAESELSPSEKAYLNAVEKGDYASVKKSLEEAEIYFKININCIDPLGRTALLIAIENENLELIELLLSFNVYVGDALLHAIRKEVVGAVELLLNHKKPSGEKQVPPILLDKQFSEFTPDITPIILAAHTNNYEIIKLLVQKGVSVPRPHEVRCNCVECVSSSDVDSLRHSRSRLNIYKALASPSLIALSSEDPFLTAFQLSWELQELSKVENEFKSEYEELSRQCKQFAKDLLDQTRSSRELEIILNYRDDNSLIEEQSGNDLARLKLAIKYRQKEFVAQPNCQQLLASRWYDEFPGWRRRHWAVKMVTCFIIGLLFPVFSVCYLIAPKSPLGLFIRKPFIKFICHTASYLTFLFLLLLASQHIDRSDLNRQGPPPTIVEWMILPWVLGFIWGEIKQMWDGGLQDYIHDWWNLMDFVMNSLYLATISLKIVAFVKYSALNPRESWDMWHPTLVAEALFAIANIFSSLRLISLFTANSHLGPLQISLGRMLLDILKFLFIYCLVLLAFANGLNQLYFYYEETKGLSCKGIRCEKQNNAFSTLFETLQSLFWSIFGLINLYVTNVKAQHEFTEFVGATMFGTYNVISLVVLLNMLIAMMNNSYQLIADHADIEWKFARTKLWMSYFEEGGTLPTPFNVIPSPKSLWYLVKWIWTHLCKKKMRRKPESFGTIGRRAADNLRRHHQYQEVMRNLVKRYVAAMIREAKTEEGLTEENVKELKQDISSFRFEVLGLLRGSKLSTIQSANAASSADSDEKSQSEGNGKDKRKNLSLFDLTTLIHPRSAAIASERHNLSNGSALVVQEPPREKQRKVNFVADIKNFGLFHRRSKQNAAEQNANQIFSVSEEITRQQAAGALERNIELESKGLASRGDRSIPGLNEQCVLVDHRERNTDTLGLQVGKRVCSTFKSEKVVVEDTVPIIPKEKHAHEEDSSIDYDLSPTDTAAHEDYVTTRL
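Test system: HEK293 cells stably co-expressing mouse TRPC4beta and mu-opioid receptor | Schedule: Fluo4 dye loading 45 min at room temperature, 110 s recording | Measured by: Kinetic Fluo4 calcium fluorescence, 5 s baseline at 1 Hz | Evaluation: B score of integrated ratio | Controls: Buffer (low) and maximal DAMGO (high)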
TRPC4 potent: allosterically enhances the mouse TRPC4 cation channel; B-score at 10 µM; AID 2227; HEK293 TRPC4beta/mu-opioid, DAMGO EC20, Fluo-4 Ca2+ flux; hits give high values; hit rate 0.42% among 310,000;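 active = B-score of calcium response area above 5 SD of library B-scores, with initial fluorescence ratio within 5 SD of library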;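 note: B-score of integrated fluorescence ratio over time as area under calcium response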
TRPC4 block: TRPC4 (mouse) channel inhibition. Q9QUQ5. AID 2247. hit rate 0.39% among 300,000. HEK293 TRPC4beta/mu-opioid, DAMGO-evoked Fluo4 calcium flux; hits give low values. B-score at 10 µM;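 active = B-score over 3 SD under the library average, no early fluorescence shift, positive overall ratio signal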
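Material: HEK293 cells with stable TRPC4beta plus mu-opioid receptor expression; probe or stimulus: DAMGO in two steps, submaximal then maximal; technique: Fluo4 calcium fluorescence by kinetic imaging, 5 s 1 Hz baseline; measure: integrated fluorescence ratio relative to baseline, converted to per-well B score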
TRPC4 sel inh 2: second selectivity test of TRPC6 inhibitors: effect on mouse TRPC4. HEK293 TRPC4/MOR, membrane potential dye fluorescence; channel activated by saturating DAMGO dose. shares compounds with TRPC6 inh. inhibition, % at 10 µM. AID 2776. hit rate 42% among 920;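 active = compounds whose fluorescence signal differed from control wells by over 3 SD, either direction, in both duplicate plates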
TRPC4 spec: mouse TRPC4 off-target activity of TRPC6 inhibitors; HEK293 TRPC4/mu-opioid, membrane potential fluorescence; AID 2777; shares compounds with TRPC6 inh; hit rate 61% among 920; activity change, negative = inhibition, % at 10 µM;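 active = rise or fall in signal beyond 3 SD of buffer-only wells in both replicate plates, either sign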;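 note: integrated kinetic ratio of fluorescence range over baseline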
HEK293 MPD ctr 2-1: second check of TRPC6 inhibitor effects in parental HEK293 cells; shares compounds with TRPC6 inh; parental HEK293 membrane potential dye fluorescence; maximal acetylcholine challenge after compound addition; signal change vs control, % at 10 µM; hit rate 31% among 920; AID 2779;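 active = membrane potential signal moving either way by over 3 SD of the maximum-effect control, in both duplicate plates, meaning non-specific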
HEK293 MPD ctr-1: counter-screen for TRPC6 inhibitors: effect in parental HEK293 cells. hit rate 60% among 920. membrane potential signal change, % at 10 µM. shares compounds with TRPC6 inh. parental HEK293 membrane potential dye fluorescence;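 active = membrane potential signal shifting up or down by more than 3 SD of buffer-only wells, on both duplicate plates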
HEK293 MPD ctr-2: counter-screen for TRPC6 modulators: effect in parental HEK293 cells; shares compounds with TRPC6 inh; membrane potential dye fluorescence; membrane potential signal change, % at 10 µM; hit rate 51% among 2,400; AID 488924;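 active = membrane potential signal moves up or down beyond 5 SD from buffer-only wells, on both duplicate plates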
HEK293 MPD ctr 2-2: second check of TRPC6 modulator effects in parental HEK293 cells; shares compounds with TRPC6 inh; membrane potential dye fluorescence; after compound, maximal acetylcholine stimulation; inhibition, % at 10 µM; hit rate 14% among 2,400; AID 488926;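 active = membrane potential signal drops by more than 5 SD from the mean control signal, in both duplicate plates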;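 note: plate controls were acetylcholine ECmax control wells for no effect and buffer only wells for full effect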
TRPC4 ctr mod: selectivity of TRPC6 modulators against mouse TRPC4 | shares compounds with TRPC6 inh | HEK293 TRPC4/mu-opioid, membrane potential fluorescence | percent change from control (negative = decrease, positive = increase), % at 10 µM | hit rate 69% among 2,400 | AID 488927;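 active = membrane potential signal moved up or down beyond 5 SD of buffer control wells, in both duplicate plates, actives on both sides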;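 note: plate controls were assay buffer wells for no effect and DAMGO maximal-effect wells for full effect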
TRPC4/MOR inh 2: second check of whether TRPC6 modulators also affect mouse TRPC4. shares compounds with TRPC6 inh. HEK293 TRPC4/mu-opioid, membrane potential dye fluorescence; stimulated with maximal-effect DAMGO. inhibition, % at 10 µM. hit rate 55% among 2,400;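 active = drop in membrane potential signal beyond 5 SD of the control wells in both duplicate plates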;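 note: TRPC4 counter screen for TRPC6 hits run under conditions tuned for TRPC6 not TRPC4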
TRPC6 inh conf: confirmation of mouse TRPC6 inhibitors | shares compounds with TRPC6 inh | HEK293-TRPC6, membrane potential dye, ACh-evoked depolarization | inhibition, % at 10 µM | hit rate 43% among 3,300 | AID 488960;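 active = fluorescence ratio falls more than 5 SD below the full-stimulation control mean, in both duplicate runs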;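 note: integrated fluorescence ratio of peak minus minimum over baseline after agonist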
TRPC6 act conf: confirmation of mouse TRPC6 activators; hit rate 11% among 2,800; activation, % at 10 µM; HEK293-TRPC6 membrane potential dye fluorescence, FDSS; shares compounds with TRPC6 inh;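 active = ratio signal rise beyond 5 SD above unstimulated control wells' mean, seen in both duplicate runs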;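 note: plate controls were buffer EC0 wells for no effect and acetylcholine ECmax response for full effect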
An asterisk follows results filed as active; i = inactive; nt = not tested or not shown; + = active, no number. Only some compounds are listed: those with a hit (about 2.3% of all), similar ones and a draw of the others.

SMILES	TRPC6 inh	TRPC6 activator	TRPC4 agonist	TRPC4 potent	TRPC4 block	TRPC6 inh conf	others
COc1cccc(CC2(CO)CCCN(Cc3ccc(-c4ccco4)cc3)C2)c1 (stereo unspecified)	i	i	i	i	i	nt
S=c1[nH]nc(-c2ccccc2)n1Cc1ccccc1	i	i	i	i	i	nt
COc1ccc(Cl)cc1NC(=O)CN(C)C(=O)c1cc2ccccc2cc1O	i	i	i	i	i	nt
O=C(CN1CCCCC1)N1c2ccccc2CCc2ccccc21	-6.45*	i	i	i	i	i	HEK293 MPD ctr-2=100.5%*;HEK293 MPD ctr 2-2=i;TRPC4 ctr mod=17.0%*;TRPC4/MOR inh 2=i
O=C(CSCc1ccc(F)cc1)N1CCN(c2ccc(F)cc2)CC1	-5.37*	i	i	i	i	i	HEK293 MPD ctr-2=i;HEK293 MPD ctr 2-2=i;TRPC4 ctr mod=i;TRPC4/MOR inh 2=i;TRPC6 act conf=i
NCC12CC3CC(C1)CC(c1ccc(Br)cc1)(C3)C2	-8.56*	i	i	i	i	62.4%*	TRPC4 sel inh 2=43.5%*;TRPC4 spec=-10.2%*;HEK293 MPD ctr 2-1=i;HEK293 MPD ctr-1=-178.5%*;TRPC6 act conf=i
CCC1=NN(C(=O)c2ccc(Cl)cc2)C(O)(c2ccc(C)cc2)C1 (stereo unspecified)	i	i	i	i	i	nt
COC(=O)c1ccc(S(=O)(=O)N2CCN(C)CC2)n1C	i	i	i	i	i	nt
CCOC(=O)c1ccc(/C=C2/C=C(c3ccccc3)N(c3ccc(Cl)c(C(=O)O)c3)C2=O)cc1	i	36*	72*	i	i	i	HEK293 MPD ctr-2=+;HEK293 MPD ctr 2-2=i;TRPC4 ctr mod=377.0%*;TRPC4/MOR inh 2=i;TRPC6 act conf=686.0%*
COc1cc(C(=S)N2CCCC2)ccc1OCc1ccc(C)cc1	i	i	i	i	i	nt
Cc1cc(N2CCOCC2)nc2ccc(NC(=O)CCC(=O)N3CCN(c4ccccc4)CC3)cc12	i	i	i	i	i	nt
O=C1Nc2ccccc2/C1=N\N=C\C1=C(N2CCOCC2)C(=C\c2ccccc2)/CC1	-9.49*	i	i	i	i	90.1%*	TRPC4 sel inh 2=33.0%*;TRPC4 spec=-29.1%*;HEK293 MPD ctr 2-1=-22.0%*;HEK293 MPD ctr-1=-325.5%*;TRPC6 act conf=i
CCSc1nc(-c2ccccc2)c(C#N)c(=O)[nH]1	i	i	i	i	i	nt
COc1ccc(Cl)cc1NC(=O)CN(C)C(=O)c1cc(-c2ccncc2)nc2ccccc12	i	i	i	i	i	nt
Cc1ccc(NC(=O)CS(=O)c2ccccc2N)c(C)c1 (stereo unspecified)	i	i	i	i	i	nt
